# From PubChem BioAssay
# M4 antag: blocks acetylcholine activation of human M4 receptor | 0.73% of 360,000 active | AID 624125 | P08173 | inhibition, % at 3 µM | CHO-hM4 cells, ACh EC80, Fluo-8 calcium fluorescence;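 active means inhibition above its plate's cutoff, the mean inhibition of sample wells plus 3 SD, cut at about 27% in these data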;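 further: 0% = acetylcholine EC80 with DMSO and 100% = DMSO without agonist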
# Target sequence (P08173 whole entry, looked up): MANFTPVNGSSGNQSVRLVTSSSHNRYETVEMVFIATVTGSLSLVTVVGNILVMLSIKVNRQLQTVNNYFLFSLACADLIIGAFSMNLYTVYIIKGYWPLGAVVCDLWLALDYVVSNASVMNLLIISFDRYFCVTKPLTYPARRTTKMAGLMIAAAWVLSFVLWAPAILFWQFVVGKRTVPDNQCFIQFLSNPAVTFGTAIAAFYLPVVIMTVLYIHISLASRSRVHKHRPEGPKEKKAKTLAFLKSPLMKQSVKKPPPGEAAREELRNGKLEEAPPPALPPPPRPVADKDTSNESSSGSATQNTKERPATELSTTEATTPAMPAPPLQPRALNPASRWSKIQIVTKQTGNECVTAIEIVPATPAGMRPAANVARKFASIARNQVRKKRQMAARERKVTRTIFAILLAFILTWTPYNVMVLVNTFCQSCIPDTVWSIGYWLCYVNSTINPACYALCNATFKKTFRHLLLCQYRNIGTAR
# CHRM5 antagonist: antagonists of human muscarinic M5 receptor (CHRM5). CHO-hM5 cells, Fluo-8 calcium fluorescence, ACh EC80. inhibition, % at 3 µM. 0.59% of 360,000 active. P08912. AID 624040;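 active means inhibition above a per-plate cutoff, the mean of that plate's test compounds plus 3 SD, cut at about 27% in these data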;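 further: 0% = acetylcholine EC80 with DMSO and 100% = DMSO without agonist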
# CHRM4 PAM: potentiates acetylcholine response at human M4 receptor; P08173; CHO-K1 hM4/Gqi5, Fluo-8 calcium fluorescence, ACh EC20; 0% = ACh EC20, 100% = maximal ACh; activation, % at 3 µM; 0.4% of 360,000 active;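 active means activation above its plate's cutoff, the mean activation of sample wells plus 3 SD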
# CHRM4 agonist: agonists of human muscarinic M4 receptor (CHRM4); P08173; activation, % at 3 µM; 0.14% of 360,000 active; CHO-K1 hM4/Gqi5, Fluo-8 calcium fluorescence; vehicle 0%, full acetylcholine response 100%; AID 624127;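 active means activation above the run mean over all test wells plus 3 SD, cut at about 32% in these data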;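 further: peak over basal fluorescence ratio per well then scaled between controls; 0% = DMSO wells and 100% = acetylcholine at EC100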
# M5 ag: agonists of human muscarinic M5 receptor (CHRM5); 0.19% of 360,000 active; activation, % at 3 µM; CHO-K1 hM5 cells, Fluo-8 calcium fluorescence; 0% DMSO wells, 100% maximal acetylcholine response; P08912;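 active means activation above the run's mean over test compounds plus 3 SD, cut at about 23% in these data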;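 further: signal is peak over basal fluorescence ratio across the kinetic read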
# CHRM5 PAM: potentiates acetylcholine response at human M5 receptor. CHO-K1 hM5, Fluo-8 calcium, ACh EC20 PAM; 0% = ACh EC20, 100% = ACh EC100. activation, % at 3 µM. AID 624038. 0.3% of 360,000 active. P08912;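 active means activation above the run cutoff, the mean activation of all test compounds plus 3 SD, cut at about 18% in these data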
#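 System – CHO-K1 hM5 cells · Compound – 3 µM, single dose · Incubation – compound preincubation 140 s before EC20 acetylcholine addition · Technique – Fluo-8 calcium fluorescence · Measure – Max/basal fluorescence ratio as % of EC20–EC100 ACh window · Benchmarks – low control EC20 acetylcholine (0%), high control EC100 acetylcholine (100%) · Replication – singlicate, one well per test compound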
# * hit, by the source's call. This is a sample that favours compounds with a hit; in the whole collection about 1.9% have one here.
SMILES,M4 antag,CHRM5 antagonist,CHRM4 PAM,CHRM4 agonist,M5 ag,CHRM5 PAM
NC(=S)Nn1c(-c2ccccc2)nc2ccccc2c1=O,-1.7,-4.0,17.5,2.2,1.9,22.1*
COc1cccc(NC(=O)C2CC(=O)N(Cc3ccco3)C2)c1 (stereo unspecified),-5.7,-5.5,21.4*,2.1,-0.1,1.5
Cc1ccc2nc(C)c(CN3CCN(c4ccc([N+](=O)[O-])cc4Cl)CC3)n2c1,26.4*,38.5*,-15.5,12.4,-2.1,-14.4
CCN(CC)c1ccc2cc(C=O)c(=O)oc2c1,9.7,4.6,-1.5,18.4,29.3*,-19.1
CCN1C(=O)/C(=C/c2c(C)nn(C)c2C)SC1=S,1.9,10.6,30.5*,3.6,-5.1,-7.0
CCCCCNC(=O)C(CCc1ccccc1)n1c(=O)c(-c2ccccc2)nc2ccccc21 (stereo unspecified),30.9*,3.0,-15.0,22.5,2.2,1.5
Cc1cc(/C=C2\SC(=S)N(Cc3ccco3)C2=O)c(C)n1-c1cccnc1,5.6,-1.7,-1.9,3.6,9.6,1.5
O=C(c1ccncc1)c1ccc(Br)cc1,9.5,-7.1,35.2*,-0.1,1.7,-0.4
Cc1ccc(NC(=O)C2C3CCC(O3)C2C(=O)O)c(Br)c1 (stereo unspecified),-4.0,-5.3,5.6,0.6,4.4,18.6*
CC(Oc1ccc(Cl)cc1)C(=O)Nc1cccc(S(=O)(=O)N2CCCC2)c1 (stereo unspecified),-17.0,-1.9,2.6,0.9,0.5,-1.9
COc1ccc(-c2noc(CN3CCCCC3c3nccn3C)n2)cc1 (stereo unspecified),10.3,11.5,-18.1,0.3,-16.1,-13.4
Cc1nnc2ccc(-c3ccc(NS(=O)(=O)c4ccc(F)cc4F)cc3)nn12,4.6,-4.0,3.0,1.7,5.5,5.4
O=C(/C(=C/c1ccc(Cl)cc1)c1nc2ccccc2[nH]1)c1cccs1,66.4*,19.7,-16.2,3.7,-5.9,-23.4
CCC(C)Sc1ccc(-c2nc3ccc(C)cn3c2NCc2ccccc2)cc1OC (stereo unspecified),44.3*,23.8,-4.6,9.7,-7.0,-38.2
CCNC1=C(Cl)C(=O)c2ccccc2C1=O,12.1,-0.6,-0.2,-0.7,-5.0,-7.9
Nc1nc(N2CCN(c3ccccn3)CC2)nc2ccccc12,27.5*,12.6,-18.3,1.8,-8.0,-10.3
COc1cc(OC)cc(-c2c(-c3ccc(F)cc3)c3cc(-c4cccc5[nH]ccc45)ccc3n2C)c1,-0.7,1.8,11.1,3.4,7.2,17.4
Cc1[nH]c2ccccc2c1C(=O)C(=O)NCc1ccncc1,-5.2,-1.3,11.5,0.6,-2.9,5.3
Cc1cccc(C)c1NS(=O)(=O)c1ccc2c(c1)NC(=O)CO2,-7.8,-22.6,14.2,1.0,0.1,19.2*
COc1ccc(C(=O)/C=C/c2ccc3c(c2)OCCO3)cc1,15.5,2.2,-11.7,2.1,-5.5,-3.4
C=C1C(=O)C=C2CN(C(=O)c3ccccc3)[C@@](Cc3ccc(F)cc3)(C(=O)OC)[C@@H]12,96.0*,93.1*,-18.1,143.1*,81.2*,-40.8
COCCNC(=O)NC(=O)CN1C(=O)NC(Cc2c[nH]c3ccccc23)C1=O (stereo unspecified),-1.4,8.9,-4.4,0.2,-1.1,-8.5
O=C(C[n+]1cc(-c2ccccc2)n2c1CCCCC2)c1ccc(Cl)cc1,-5.8,-1.8,-0.1,0.2,-10.1,-0.4
CCCCSc1ncc(C(=O)OCC)c(N)n1,1.3,-3.1,-5.3,-0.6,-6.3,0.4
CS(=O)(=O)N1CCCC(C(=O)Nc2cccc(F)c2)C1 (stereo unspecified),-14.8,-5.3,-1.1,1.1,6.0,18.3*
SMILES,M4 antag,CHRM5 antagonist,CHRM4 PAM,CHRM4 agonist,M5 ag,CHRM5 PAM
COc1ccc(C2CC(=O)C(C=NCCO)=C(O)C2)cc1OC (stereo unspecified),3.7,-7.8,13.3,1.1,1.0,4.5
Nc1cc([N+](=O)[O-])ccc1Nc1ccc(O)cc1,6.2,32.4*,-11.9,4.9,-4.3,-12.9
O=C(Nc1cnn(Cc2ccc(Cl)cc2Cl)c1)c1cc(-c2cccs2)on1,5.3,-3.3,30.7*,0.5,4.5,3.0
O=C(NCCc1ccc(F)cc1)C1CCCO1 (stereo unspecified),4.8,6.8,-1.7,0.6,0.7,-5.8
COc1ccc(N2C(=O)Cc3c2nc(N)c(C#N)c3N)cc1,27.6*,-1.8,9.6,1.6,5.0,6.1
CC(C)N1CCN(c2ccncc2S(=O)(=O)N2CCCCC2)CC1,24.0,65.5*,-10.6,0.0,-3.1,-20.1
Cc1ccc(C(C)C)c(OCCn2ccnc2C)c1,51.5*,57.4*,-17.5,5.2,-7.5,-17.5
COc1ccc(S(=O)(=O)N(CC(=O)NCCC(C)C)c2ccccc2)cc1OC,-18.4,-7.8,25.2*,2.9,-2.9,12.2
Cc1ccc(C)c(OCc2cc(C(=O)N(C)Cc3nccs3)no2)c1,8.9,28.4*,-4.0,5.6,-3.7,-8.2
CN1/C(=C/C(=O)CSc2ccccc2C(=O)O)C(C)(C)c2ccccc21,-1.2,-0.6,-5.1,1.4,-1.8,5.8
CC(C)(C)c1ccc(C(=O)NCC2CCCN2S(=O)(=O)c2ccccc2)cc1 (stereo unspecified),-16.3,1.6,4.2,4.6,0.1,-8.1
CC1Cc2ccccc2N1C(=O)Cn1cnc2c1c(=O)n(C)c(=O)n2C (stereo unspecified),-6.1,-15.9,3.2,3.4,1.4,11.2
Cc1c(NC(=O)CN2CCC(C(N)=O)CC2)cccc1[N+](=O)[O-],3.2,-2.6,-1.7,1.8,2.8,21.2*
COc1ccc(-n2cc(CNCc3cccnc3)c(-c3cccc(F)c3)n2)cc1,-6.2,7.0,4.0,4.7,-0.4,0.8
Cc1ccc(SCc2[nH]nc3c2C2(C(=O)Nc4ccc([N+](=O)[O-])cc42)C(C#N)=C(N)O3)cc1 (stereo unspecified),0.8,-5.0,50.9*,1.7,-1.9,25.1*
Cc1ccc(CNC(=O)CN(C)S(=O)(=O)c2ccc(F)cc2)cc1,-22.4,-22.2,-1.9,1.7,1.2,19.5*
CN1CCC2(CC1)N=C(c1ccc(F)cc1)C(=S)N2C(=O)c1ccc(C(C)(C)C)cc1,4.6,32.6*,-1.5,2.2,-9.6,-21.0
N=C1/C(=C/c2cccn2Cc2ccc(F)cc2)C(=O)N=C2SC=CN12,-9.1,6.3,-3.0,7.2,-5.2,-0.8
